Where “and” joins values, the source holds several entries; their conditions need not be identical. Equal values may be shown once. Calls of active or inactive are those of the source.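 Rule for the calls: active = inhibitor concentration giving a fourfold drop in imipenem MIC is at most 10 µM; inactive = fourfold MIC drop needs more than 10 µM.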
What was measured:
[1] = system: VIM-2 E. coli growth with imipenem, OD600, 18 h; test: growth inhibition synergy, VIM-2 E. coli plus imipenem – MIC 4-fold reduction, powder samples, late-stage follow-up (AID 624081)
Procedure, shortened: (§1)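 Material – VIM-2-expressing E. coli · Medium – cation-adjusted Mueller-Hinton broth · Also added – imipenem in two-fold dilution series along plate columns · Dosing – compound two-fold series, checkerboard layout · Timing – aerobic incubation of at least 18 h at 37 °C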

[2] = as above; conditions: VIM-2 E. coli growth with imipenem, OD600, 18 h; measured here: max imipenem potentiation fold
Procedure, shortened: as §1

SMILES	MIC [1]	fold potentiation [2]
CN(NC(=O)CN1C(=O)/C(=C/c2c(Cl)cccc2Cl)SC1=S)c1ccc(Cl)nn1	> 100 µM (inactive)	–
O=C(CN1C(=O)/C(=C/c2c(Cl)cccc2Cl)SC1=S)NCCc1c[nH]c2ccccc12	> 100 µM (inactive)	–
O=C(CN1C(=O)/C(=C/c2c(Cl)cccc2Cl)SC1=S)Nc1ccncc1	12.5 µM (inactive)	8
CCOC(=O)c1c(NC(=O)CN2C(=O)/C(=C/c3c(Cl)cccc3Cl)SC2=S)sc2c1CCCC2	> 100 µM (inactive)	–
COc1ccc(CNC(=O)CN2C(=O)/C(=C/c3c(Cl)cccc3Cl)SC2=S)cc1	> 100 µM (inactive)	–
CN1CCN(NC(=O)CN2C(=O)/C(=C/c3c(F)cccc3C(F)(F)F)SC2=S)CC1	25 µM (inactive)	8
Cc1c(N2C(=O)/C(=C/c3c(Cl)cccc3Cl)SC2=S)c(=O)n(-c2ccccc2)n1C	12.5 µM (inactive)	8
CN1CCN(NC(=O)CN2C(=O)/C(=C/c3ccccc3Cl)SC2=S)CC1	50 µM (inactive)	–
COC(=O)CN1C(=O)/C(=C/c2c(Cl)cccc2Cl)SC1=S	12.5 µM (inactive)	8
O=C(O)CN1C(=O)/C(=C/c2c(F)cccc2C(F)(F)F)SC1=S	25 µM (inactive)	8
O=C(CN1C(=O)/C(=C/c2c(Cl)ccc(Cl)c2Cl)SC1=S)NCc1ccccn1	3.12 µM	–
COC(=O)CNC(=O)CN1C(=O)/C(=C/c2c(Cl)cccc2Cl)SC1=S	> 100 µM (inactive)	–
O=C(CN1C(=O)/C(=C/c2c(Cl)cccc2Cl)SC1=S)NOCc1ccccc1	> 100 µM (inactive)	–
O=C(CN1C(=O)/C(=C/c2c(Cl)cccc2Cl)SC1=S)Nc1ccccc1	> 100 µM (inactive)	–
O=C(CN1C(=O)/C(=C/c2c(Cl)cccc2Cl)SC1=S)NN1CCNCC1	3.12 µM	8
O=C(CN1C(=O)/C(=C/c2c(Cl)cccc2Cl)SC1=S)NC[C@H]1CCCO1	> 100 µM (inactive)	–
NC(=O)CN1C(=O)/C(=C/c2c(Cl)cccc2Cl)SC1=S	25 µM (inactive)	–
CN1CCN(NC(=O)CN2C(=O)/C(=C/c3c(Cl)ccc(Cl)c3Cl)SC2=S)CC1	3.12 µM	8
CN1CCN(NC(=O)CN2C(=O)/C(=C/c3c(C(F)(F)F)ccc(Cl)c3Cl)SC2=S)CC1	1.56 µM	8
O=C(CN1C(=O)/C(=C/c2ccccc2Cl)SC1=S)NCCc1cnc[nH]1	> 100 µM (inactive)	–

SMILES	MIC [1]	fold potentiation [2]
CN1CCN(C(=O)CN2C(=O)/C(=C/c3c(Cl)cccc3Cl)SC2=S)CC1	12.5 µM (inactive)	8
O=C(CN1C(=O)/C(=C/c2c(Cl)cccc2Cl)SC1=S)Nc1ccc(Cl)cn1	> 100 µM (inactive)	–
CN1CCN(NC(=O)CN2C(=O)/C(=C/c3ccccc3F)SC2=S)CC1	> 100 µM (inactive)	–
O=C(CN1C(=O)/C(=C/c2c(Cl)cccc2Cl)SC1=S)Nc1ccc(I)cn1	> 100 µM (inactive)	–
CN(NC(=O)CN1C(=O)/C(=C/c2c(Cl)cccc2Cl)SC1=S)c1ncc(C(F)(F)F)cc1Cl	> 100 µM (inactive)	–
O=C(O)CN1C(=O)/C(=C/c2c(Cl)cccc2Cl)SC1=S	3.12 µM	8
C=CCONC(=O)CN1C(=O)/C(=C/c2c(Cl)cccc2Cl)SC1=S	> 100 µM (inactive)	–
O=C(CN1C(=O)/C(=C/c2c(Cl)cccc2Cl)SC1=S)Nc1ccccc1F	> 100 µM (inactive)	–
O=C(CN1C(=O)/C(=C/c2c(Cl)cccc2Cl)SC1=S)Nc1cccnc1	3.12 µM	8
O=C1NC(=S)S/C1=C\c1c(Cl)cccc1Cl	> 100 µM (inactive)	–
CN(C)CCNC(=O)CN1C(=O)/C(=C\c2ccccc2Cl)SC1=S	> 100 µM (inactive)	–
CC(C)(C)OC(=O)N1CCN(NC(=O)CN2C(=O)/C(=C/c3c(Cl)ccc(Cl)c3Cl)SC2=S)CC1	1.56 µM	–
O=C(CN1C(=O)/C(=C/c2c(Cl)cccc2Cl)SC1=S)NC[C@@H]1CCCO1	> 100 µM (inactive)	–
O=C1/C(=C/c2c(Cl)cccc2Cl)SC(=S)N1Cc1ccncc1	12.5 µM (inactive)	8
CCN(CC)OC(=O)CN1C(=O)/C(=C/c2c(Cl)cccc2Cl)SC1=S	6.2 µM	8
CC(C)N1CCN(NC(=O)CN2C(=O)/C(=C/c3c(Cl)cccc3Cl)SC2=S)CC1	12.5 µM (inactive)	16
O=C(CN1C(=O)/C(=C/c2c(Cl)cccc2Cl)SC1=S)NCc1ccccc1Br	> 100 µM (inactive)	–
Cc1cc(C)n(NC(=O)CN2C(=O)/C(=C/c3c(Cl)cccc3Cl)SC2=S)c(=O)c1	3.12 µM	8
O=C(CN1C(=O)/C(=C/c2c(Cl)cccc2Cl)SC1=S)Nc1ccc(Br)cn1	> 100 µM (inactive)	–
O=C(CN1C(=O)/C(=C/c2c(Cl)cccc2Cl)SC1=S)NN1CCCCC1	6.2 µM	8

SMILES	MIC [1]	fold potentiation [2]
O=C(CN1C(=O)/C(=C/c2c(Cl)cccc2Cl)SC1=S)NCc1ccncc1	12.5 µM (inactive)	–
CC(C)(C)OC(=O)N1CCN(NC(=O)CN2C(=O)/C(=C/c3c(Cl)cccc3Cl)SC2=S)CC1	6.2 µM	8
Cc1cc(NC(=O)CN2C(=O)/C(=C/c3c(Cl)cccc3Cl)SC2=S)no1	> 100 µM (inactive)	–
O=C(CN1C(=O)/C(=C/c2c(Cl)cccc2Cl)SC1=S)NCc1ccccn1	6.2 µM	8
CN1CCN(C(=O)CN2C(=O)/C(=C/c3c(Cl)ccc(Cl)c3Cl)SC2=S)CC1	6.25 µM	–
C=CCNC(=O)CN1C(=O)/C(=C/c2c(Cl)cccc2Cl)SC1=S	> 100 µM (inactive)	–
O=C(CN1C(=O)/C(=C/c2c(Cl)ccc(Cl)c2Cl)SC1=S)NN1CCNCC1	12.5 µM (inactive)	–
CN(C)CCNC(=O)CN1C(=O)/C(=C/c2ccccc2Cl)SC1=S	> 100 µM (inactive)	–
O=C(CN1C(=O)/C(=C/c2c(Cl)cccc2Cl)SC1=S)Nc1ccccn1	> 100 µM (inactive)	–
O=C(CN1C(=O)/C(=C/c2c(Cl)cccc2Cl)SC1=S)NC1CCCCC1	> 100 µM (inactive)	–
CC(C)(C)NC(=O)CN1C(=O)/C(=C/c2c(Cl)cccc2Cl)SC1=S	> 100 µM (inactive)	–
CN1CCC(NC(=O)CN2C(=O)/C(=C/c3c(Cl)cccc3Cl)SC2=S)CC1	12.5 µM (inactive)	8
CN1CCN(NC(=O)CN2C(=O)/C(=C/c3c(F)cccc3Cl)SC2=S)CC1	12.5 µM (inactive)	–
CN1CCN(NC(=O)CN2C(=O)/C(=C/c3c(Cl)ccc(C(F)(F)F)c3Cl)SC2=S)CC1	0.781 µM	8
O=C(CN1C(=O)/C(=C/c2c(Cl)cccc2Cl)SC1=S)Nn1cnnc1	> 100 µM (inactive)	–
O=C(CN1C(=O)/C(=C/c2c(Cl)cccc2Cl)SC1=S)Nc1cc([N+](=O)[O-])ccc1O	3.12 µM	8
CN1CCN(NC(=O)CN2C(=O)/C(=C/c3c(Cl)cccc3Cl)SC2=S)CC1	6.25 µM and 12.5 µM (inactive)	8
O=C(CN1C(=O)/C(=C/c2ccccc2Cl)SC1=S)Nc1ccc(O)cc1	> 100 µM (inactive)	–

— PubChem BioAssay AID624081 (The Scripps Research Institute Molecular Screening Center, 2012)
